Test results reported in ChEMBL document CHEMBL1125500 (J Med Chem, 1992).
pIC50: −log10 of the molar value.

Key:
[1] = target: T1, Lanosterol 14-alpha demethylase (Rattus norvegicus, UniProt Q64654); assay: Inhibition of lanosterol 14 alpha-demethylase cytochrome P450 51A
T1 sequence (Q64654 whole entry): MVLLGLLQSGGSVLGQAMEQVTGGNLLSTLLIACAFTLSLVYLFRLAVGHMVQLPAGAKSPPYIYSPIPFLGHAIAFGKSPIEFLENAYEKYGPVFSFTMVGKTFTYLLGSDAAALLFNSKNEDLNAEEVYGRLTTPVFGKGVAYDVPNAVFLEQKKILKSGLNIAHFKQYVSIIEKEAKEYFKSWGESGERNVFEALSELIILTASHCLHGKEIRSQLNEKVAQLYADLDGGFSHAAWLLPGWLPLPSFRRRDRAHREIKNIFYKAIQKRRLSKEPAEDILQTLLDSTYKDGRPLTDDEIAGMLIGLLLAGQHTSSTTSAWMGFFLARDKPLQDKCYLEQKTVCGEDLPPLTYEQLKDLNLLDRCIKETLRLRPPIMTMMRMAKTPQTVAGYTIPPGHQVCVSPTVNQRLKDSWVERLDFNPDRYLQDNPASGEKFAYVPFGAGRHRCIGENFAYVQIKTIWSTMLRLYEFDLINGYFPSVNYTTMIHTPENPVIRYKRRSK
In short: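 Liver microsomes from cholestyramine-treated male rats. Buffer was potassium phosphate pH 7.0 with DTT, EDTA, MgCl2, 0.005% Tween-20, 20% glycerol, 5 mM glucose 6-phosphate and G6P dehydrogenase. […] Reaction was started with NADPH, run 30 min at 37 °C and stopped with TCA. Tritiated water-soluble products were separated on Bond-Elut and counted by scintillation in duplicate.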

[2] = target: Cytochrome P450 2A2 (Rattus norvegicus, UniProt P15149); assay: Inhibition of cytochrome P450 progesterone 15-alpha hydroxylase; assay type: ADME
Chain of Cytochrome P450 2A2 (P15149 whole entry): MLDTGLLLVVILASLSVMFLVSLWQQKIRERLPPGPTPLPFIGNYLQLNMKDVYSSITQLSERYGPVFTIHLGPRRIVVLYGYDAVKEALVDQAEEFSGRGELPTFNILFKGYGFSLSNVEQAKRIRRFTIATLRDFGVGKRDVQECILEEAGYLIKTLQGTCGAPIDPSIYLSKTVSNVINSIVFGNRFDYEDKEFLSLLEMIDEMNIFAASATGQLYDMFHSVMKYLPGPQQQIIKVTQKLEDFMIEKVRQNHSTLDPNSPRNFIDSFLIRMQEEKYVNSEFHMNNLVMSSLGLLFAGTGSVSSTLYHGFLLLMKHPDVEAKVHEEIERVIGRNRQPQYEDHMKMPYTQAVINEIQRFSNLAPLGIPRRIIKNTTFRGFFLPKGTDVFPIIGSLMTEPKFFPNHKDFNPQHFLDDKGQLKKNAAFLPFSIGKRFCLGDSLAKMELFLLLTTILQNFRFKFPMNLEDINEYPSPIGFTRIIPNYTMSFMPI

[3] = target: Cholesterol side-chain cleavage enzyme, mitochondrial (Bos taurus) (UniProt P00189); assay: Inhibition of cholesterol side chain cleavage cytochrome P450
Chain of Cholesterol side-chain cleavage enzyme, mitochondrial (Bos taurus) (P00189 whole entry, looked up): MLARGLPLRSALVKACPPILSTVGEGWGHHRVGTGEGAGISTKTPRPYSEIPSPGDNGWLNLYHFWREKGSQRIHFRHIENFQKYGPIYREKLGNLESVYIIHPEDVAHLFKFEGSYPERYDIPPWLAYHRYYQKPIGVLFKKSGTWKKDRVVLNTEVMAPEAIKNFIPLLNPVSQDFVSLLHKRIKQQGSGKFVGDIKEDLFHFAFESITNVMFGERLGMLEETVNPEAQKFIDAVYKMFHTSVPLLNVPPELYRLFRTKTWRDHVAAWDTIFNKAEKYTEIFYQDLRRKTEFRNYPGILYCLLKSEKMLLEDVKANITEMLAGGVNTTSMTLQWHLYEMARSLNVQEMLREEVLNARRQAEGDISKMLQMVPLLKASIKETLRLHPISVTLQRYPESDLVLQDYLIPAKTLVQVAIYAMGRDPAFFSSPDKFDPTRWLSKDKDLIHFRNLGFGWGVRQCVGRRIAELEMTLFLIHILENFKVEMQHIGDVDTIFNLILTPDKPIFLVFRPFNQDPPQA

[4] = Inhibition of cytochrome P450 progesterone 16-alpha hydroxylase; assay type: ADME, Rattus norvegicus
[5] = Inhibition of Steroid 17-alpha-hydroxylase/17,20 lyase cytochrome P450 17A1; set-up: species or system Sus scrofa
[6] = Inhibition of lauric acid hydroxylase cytochrome P450 4A; set-up: species or system Rattus norvegicus
In short: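 Microsomal protein (0.05 mg/mL) with [14C]lauric acid (10 nmol, 6 mCi/mmol), potassium phosphate pH 7.4, MgCl2, EDTA, glucose 6-phosphate, glucose-6-phosphate dehydrogenase (2 units) and NADPH, in 1 mL. Ran 10 min at 37 °C and was stopped with CH2Cl2. Products were resolved by reverse-phase HPLC on a MeCN gradient with radioflow detection.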

Compound | pIC50 [1] | pIC50 [2] | pIC50 [3] | pIC50 [4] | pIC50 [5] | pIC50 [6]
CC(=O)N1CCN(c2ccc(OC[C@H]3CO[C@@](Cn4ccnc4)(c4ccc(Cl)cc4Cl)O3)cc2)CC1 | 5.80 | 5.97 | 5.53 | 4.42 | 6.23 | < 4.00
CC(=O)N1CCN(c2ccc(OC[C@@H]3CO[C@](Cn4ccnc4)(c4ccc(Cl)cc4Cl)O3)cc2)CC1 | 5.86 | 6.14 | 5.41 | 4.49 |  | < 4.00
CC(=O)N1CCN(c2ccc(OCC3COC(Cn4ccnc4)(c4ccc(Cl)cc4Cl)O3)cc2)CC1 (stereo in doubt; 2) [KETOCONAZOLE] | 7.33 | 6.27 | 5.91 | 4.08 | 7.30 | 
CC(=O)N1CCN(c2ccc(OCC3COC(Cn4ccnc4)(c4ccc(Cl)cc4Cl)O3)cc2)CC1 (stereo in doubt; 4) [KETOCONAZOLE] | 6.92 | 6.43 | 5.27 | 4.16 | 5.62 | < 4.00
